{
  "source": "ChEMBL document CHEMBL1157302",
  "about": "“Quinone reductase induction as a biomarker for cancer chemoprevention” (J Nat Prod, 2006)",
  "key": {"[1]": {"test": "Chemoprevention index, ratio of IC50 for mouse Hepa-1c1c7 cells to drug level required to double specific NADPH:quinone reductase activity in mouse Hepa-1c1c7 cells", "type": "functional", "procedure,_shortened": "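QR induction measured in wild-type Hepa 1c1c7 murine hepatoma cells and two mutant lines (one lacking a functional Ah receptor, one unable to move receptor–ligand complex to the nucleus) by a previously described method; concentrations 2-30 µM; CD = concentration doubling specific QR activity; chemoprevention index = cell-viability IC50 divided by CD.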"}, "HepG2 [2]": {"tested_on": "HepG2", "test": "Induction of antioxidant response element activity in human HepG2 cells at 10 uM by luciferase based chemiluminescence assay", "type": "functional, cell-based", "procedure,_shortened": "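HepG2 human hepatoma cells stably transfected with an ARE-luciferase plasmid were treated with test agent at 10 µM, with DMSO (0.5% final) as vehicle control. Luciferase was read by chemiluminescence and expressed as fold induction over control, as means of three determinations ± SD. Significance was tested by Student's t-test (p < 0.05).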"}, "[3]": {"test": "Inhibition of mouse Hepa-1c1c7 Bprc1 mutant cells assessed as cell viability", "type": "functional", "procedure,_shortened": "(§1)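 Cell viability of wild-type and both mutant Hepa 1c1c7 lines measured alongside QR induction; IC50 = half-maximal inhibitory concentration of viability, mean ± SD, n = 2.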"}, "[4]": {"test": "Inhibition of mouse Hepa-1c1c7 TAOc1Bprc1 mutant cells assessed as cell viability", "type": "functional", "procedure,_shortened": "as §1"}, "[5]": {"test": "Inhibition of mouse Hepa-1c1c7 cells assessed as cell viability", "type": "functional, cell-based", "procedure,_shortened": "as §1"}, "HepG2 [6]": {"tested_on": "HepG2", "test": "Induction of antioxidant response element activity in human HepG2 cells by luciferase based chemiluminescence assay", "type": "functional, cell-based", "procedure,_shortened": "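HepG2 human hepatoma cells stably transfected with an ARE-luciferase plasmid; treated with 1.9-30 µM test agent, 10 µM 4′-bromoflavone or 10 µM sulforaphane positive controls, DMSO 0.5% final as vehicle control; chemiluminescence luciferase read-out as fold over control; mean of three determinations ± SD, Student's t-test p < 0.05.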"}, "[7]": {"test": "Chemoprevention index, ratio of IC50 for mouse Hepa-1c1c7 TAOc1Bprc1 mutant cells to drug level required to double specific NADPH:quinone reductase activity in mouse Hepa-1c1c7 TAOc1Bprc1 mutant cells", "type": "functional", "procedure,_shortened": "(§2)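 Hepa 1c1c7 mutant lines; the index is the IC50 for cell viability (half-maximal inhibition; mean ± SD, n = 2) divided by the concentration that doubles QR specific activity (CD) in the same mutant line.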"}, "HepG2 [8]": {"tested_on": "HepG2", "test": "Cytotoxicity against human HepG2 cells at 7.5 to 30 uM", "type": "functional, cell-based"}, "Rattus norvegicus [9]": {"tested_on": "Rattus norvegicus", "test": "Inhibition of DMBA-induced mammary carcinogenesis in Sprague-Dawley rat assessed as increase in tumor latency at 5000 mg/kg administered 7 days pre-DMBA challenge continued for 7 days post-DMBA challenge assessed after 120 days", "type": "functional, organism-based", "design": "dose 5000 mg/kg", "procedure,_shortened": "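Female Sprague-Dawley rats given DMBA, as described previously; test agent in diet at 2500 or 5000 mg/kg diet from 7 days before to 7 days after DMBA, then unsupplemented diet; 20 rats/group; tumor latency, incidence over 120 days and body weight recorded.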"}, "Rattus norvegicus [10]": {"tested_on": "Rattus norvegicus", "test": "Toxicity in DMBA-induced mammary carcinogenesis in Sprague-Dawley rat assessed as necropsy up to 20000 mg/kg administered 7 days pre-DMBA challenge continued for 7 days post-DMBA challenge assessed after 120 days", "type": "organism-based", "design": "dose 20000 mg/kg", "conditions": "in vivo, 2880 h", "procedure,_shortened": "(§3)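 Dose-finding prior to tumor study: diets with 1000, 2000, 3000, 4000, 5000 and 20 000 mg/kg diet; toxicity judged by body weight change and necropsy.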"}, "[11]": {"test": "Chemoprevention index, ratio of IC50 for mouse Hepa-1c1c7 Bprc1 mutant cells to drug level required to double specific NADPH:quinone reductase activity in mouse Hepa-1c1c7 Bprc1 mutant cells", "type": "functional", "procedure,_shortened": "as §2"}, "[12]": {"test": "Inhibition of 7,12-dimethylbenz[a]anthracene-induced preneoplastic lesions in a mouse mammary gland culture at 10 ug/mL", "type": "functional"}, "Rattus norvegicus [13]": {"tested_on": "Rattus norvegicus", "test": "Toxicity in DMBA-induced mammary carcinogenesis in Sprague-Dawley rat assessed as body weight changes up to 20000 mg/kg administered 7 days pre-DMBA challenge continued for 7 days post-DMBA challenge assessed after 120 days", "type": "organism-based", "design": "dose 20000 mg/kg", "conditions": "in vivo, 2880 h", "procedure,_shortened": "as §3"}},
  "note": "Active and inactive are the calls of the source. No cut-off for these calls is given here.",
  "data": [
    {"smiles": "O=c1cc(-c2ccc(Br)cc2)oc2ccccc12", "values": [
      {"measurement": "Ratio", "setting": "[1]", "result": ">2700"},
      {"measurement": "Activity", "setting": "HepG2 [2]", "result": "Active"},
      {"measurement": "IC50", "setting": "[3]", "result": "> 62.5", "unit": "µM"},
      {"measurement": "IC50", "setting": "[4]", "result": "> 62.5", "unit": "µM"},
      {"measurement": "IC50", "setting": "[5]", "result": "> 62.5", "unit": "µM"}
    ]},
    {"smiles": "O=C(/C=C/c1ccc(O)cc1)c1ccc(O)cc1O", "note": "[ISOLIQUIRITIGENIN]", "values": [
      {"measurement": "Activity", "setting": "HepG2 [6]", "result": "Dose-dependent effect"},
      {"measurement": "Ratio", "setting": "[7]", "result": 10},
      {"measurement": "Activity", "setting": "HepG2 [8]", "result": "inactive"},
      {"measurement": "Activity", "setting": "Rattus norvegicus [9]", "result": "Active"},
      {"measurement": "Ratio", "setting": "[1]", "result": 11},
      {"measurement": "Activity", "setting": "Rattus norvegicus [10]", "result": "Non-toxic"},
      {"measurement": "Ratio", "setting": "[11]", "result": 2},
      {"measurement": "inhibition at 10 µg/mL", "setting": "[12]", "result": 76, "unit": "%"},
      {"measurement": "IC50", "setting": "[3]", "result": 16.2, "unit": "µM"},
      {"measurement": "IC50", "setting": "[4]", "result": 22, "unit": "µM"},
      {"measurement": "Activity", "setting": "Rattus norvegicus [13]", "result": "Non-toxic"},
      {"measurement": "IC50", "setting": "[5]", "result": 19.6, "unit": "µM"}
    ]},
    {"smiles": "C[S+]([O-])CCCCN=C=S", "note": "(centres undefined) [SULFORAPHANE]", "values": [
      {"measurement": "Ratio", "setting": "[7]", "result": 18},
      {"measurement": "Ratio", "setting": "[1]", "result": 21},
      {"measurement": "Ratio", "setting": "[11]", "result": 16},
      {"measurement": "Activity", "setting": "HepG2 [2]", "result": "Active"},
      {"measurement": "IC50", "setting": "[3]", "result": 7.6, "unit": "µM"},
      {"measurement": "IC50", "setting": "[4]", "result": 5.9, "unit": "µM"},
      {"measurement": "IC50", "setting": "[5]", "result": 6.3, "unit": "µM"}
    ]}
  ]
}
